# Reference: ChEMBL document CHEMBL4689842, “EUbOPEN Chemogenomics Library wave 1” (2021)
# Where “and” joins values, the source holds several entries; their conditions need not be identical. Equal values may be shown once.
# Test system: U2OS
# Assay: Multiplex assay against U2OS
# Type: toxicity, cell-based
# Settings: human
# How it was run: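 Compound was added to live cells that had been stained at seeding with Hoechst33342, BioTracker Green Microtubule Cytoskeleton Dye, MitoTracker Red and Annexin V Alexa Fluor 680, and imaging followed on a CQ1 microscope at 37°C and 5% CO2. CellPathfinder machine-learning gating divided cells into Hoechst high-intensity objects or normal cells, normal cells into healthy, pyknosed or fragmented nuclei, and pyknosed cells into mitotic or apoptotic. Tubulin, mitochondrial-mass and membrane-permeability phenotypes are per cents of healthy-nucleus cells.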
# [1] = 12 h, 10 µM, compound concentration 10 uM, replicate 1
# [2] = 12 h, 10 µM, compound concentration 10 uM, replicate 2
# [3] = 24 h, 10 µM, compound concentration 10 uM, replicate 1
# [4] = 24 h, 10 µM, compound concentration 10 uM, replicate 2
# [5] = 12 h, 1 µM, compound concentration 1 uM, replicate 1
# [6] = 12 h, 1 µM, compound concentration 1 uM, replicate 2
# [7] = 24 h, 1 µM, compound concentration 1 uM, replicate 1
# [8] = 24 h, 1 µM, compound concentration 1 uM, replicate 2
compound,measurement,setting,value
CCN(CC)S(=O)(=O)Nc1cccc(-c2ccc3c(NC(=O)C4CC4)n[nH]c3c2)c1,Population Apoptotic (%),[1],45% and 28%
same,Population Fragmented Nuclei (%),[1],7% and 4%
same,Population Healthy Nuclei (%),[1],83% and 87%
same,Population Hoechst High Intensity Objects (%),[1],2% and 3%
same,Population Membrane Permeable-Phenotype (%),[1],16% and 7%
same,Population Mitochondria Different-Phenotype (%),[1],10% and 26%
same,Population Mitotic Cells (%),[1],55% and 71%
same,Population Normal (%),[1],97% and 96%
same,Population Pyknosed Nuclei (%),[1],9% and 8%
same,Population Tubulin-Different-Phenotype (%),[1],8% and 17%
same,Total Cell Count,[1],177 and 289
same,Population Apoptotic (%),[2],0% and 16%
same,Population Fragmented Nuclei (%),[2],9% and 8%
same,Population Healthy Nuclei (%),[2],80% and 85%
same,Population Hoechst High Intensity Objects (%),[2],5% and 14%
same,Population Mitotic Cells (%),[2],100% and 83%
same,Population Normal (%),[2],94% and 85%
same,Population Pyknosed Nuclei (%),[2],10% and 5%
same,Population Tubulin-Different-Phenotype (%),[2],20% and 13%
same,Total Cell Count,[2],120 and 259
same,Population Apoptotic (%),[3],21%
same,Population Healthy Nuclei (%),[3],70% and 92%
same,Population Hoechst High Intensity Objects (%),[3],3% and 2%
same,Population Mitochondria Different-Phenotype (%),[3],13% and 26%
same,Population Mitotic Cells (%),[3],78%
same,Population Normal (%),[3],96% and 97%
same,Population Pyknosed Nuclei (%),[3],21%
same,Total Cell Count,[3],241 and 253
same,Population Apoptotic (%),[4],20% and 28%
same,Population Fragmented Nuclei (%),[4],13% and 6%
same,Population Healthy Nuclei (%),[4],68% and 87%
same,Population Hoechst High Intensity Objects (%),[4],6% and 8%
same,Population Membrane Permeable-Phenotype (%),[4],18% and 6%
same,Population Mitochondria Different-Phenotype (%),[4],17% and 29%
same,Population Mitotic Cells (%),[4],79% and 71%
same,Population Normal (%),[4],93% and 91%
same,Population Tubulin-Different-Phenotype (%),[4],22%
same,Total Cell Count,[4],134 and 195
COc1ccc(S(=O)(=O)N(CCO)c2ccccc2CN(C)C/C=C/c2ccc(Cl)cc2)cc1.O=P(O)(O)O,Population Apoptotic (%),[5],57%
same,Population Healthy Nuclei (%),[5],77%
same,Population Hoechst High Intensity Objects (%),[5],2%
same,Population Membrane Permeable-Phenotype (%),[5],62%
same,Population Mitochondria Different-Phenotype (%),[5],91%
same,Population Mitotic Cells (%),[5],42%
same,Population Normal (%),[5],97%
same,Population Pyknosed Nuclei (%),[5],13%
same,Total Cell Count,[5],95
same,Population Apoptotic (%),[6],84%
same,Population Fragmented Nuclei (%),[6],9%
same,Population Healthy Nuclei (%),[6],74%
same,Population Hoechst High Intensity Objects (%),[6],8%
same,Population Membrane Permeable-Phenotype (%),[6],85%
same,Population Mitochondria Different-Phenotype (%),[6],100%
same,Population Mitotic Cells (%),[6],15%
same,Population Normal (%),[6],91%
same,Population Pyknosed Nuclei (%),[6],15%
same,Population Tubulin-Different-Phenotype (%),[6],100%
same,Total Cell Count,[6],118
same,Population Apoptotic (%),[1],57%
same,Population Fragmented Nuclei (%),[1],11%
same,Population Healthy Nuclei (%),[1],81%
same,Population Hoechst High Intensity Objects (%),[1],5%
same,Population Membrane Permeable-Phenotype (%),[1],47%
same,Population Mitochondria Different-Phenotype (%),[1],20%
same,Population Mitotic Cells (%),[1],42%
same,Population Normal (%),[1],94%
same,Population Pyknosed Nuclei (%),[1],7%
same,Population Tubulin-Different-Phenotype (%),[1],28%
same,Total Cell Count,[1],170
same,Population Apoptotic (%),[2],0%
same,Population Fragmented Nuclei (%),[2],10%
same,Population Healthy Nuclei (%),[2],89%
same,Population Hoechst High Intensity Objects (%),[2],16%
same,Population Membrane Permeable-Phenotype (%),[2],33%
same,Population Mitochondria Different-Phenotype (%),[2],16%
same,Population Mitotic Cells (%),[2],0%
same,Population Normal (%),[2],83%
same,Population Pyknosed Nuclei (%),[2],0%
same,Population Tubulin-Different-Phenotype (%),[2],12%
same,Total Cell Count,[2],88
same,Population Apoptotic (%),[7],69%
same,Population Fragmented Nuclei (%),[7],14%
same,Population Healthy Nuclei (%),[7],63%
same,Population Hoechst High Intensity Objects (%),[7],3%
same,Population Membrane Permeable-Phenotype (%),[7],84%
same,Population Mitochondria Different-Phenotype (%),[7],100%
same,Population Mitotic Cells (%),[7],30%
same,Population Normal (%),[7],96%
same,Population Pyknosed Nuclei (%),[7],21%
same,Population Tubulin-Different-Phenotype (%),[7],100%
same,Total Cell Count,[7],125
same,Population Apoptotic (%),[8],95%
same,Population Fragmented Nuclei (%),[8],16%
same,Population Healthy Nuclei (%),[8],58%
same,Population Hoechst High Intensity Objects (%),[8],8%
same,Population Membrane Permeable-Phenotype (%),[8],94%
same,Population Mitochondria Different-Phenotype (%),[8],98%
same,Population Mitotic Cells (%),[8],4%
same,Population Normal (%),[8],91%
same,Population Pyknosed Nuclei (%),[8],24%
same,Population Tubulin-Different-Phenotype (%),[8],98%
same,Total Cell Count,[8],137
same,Population Apoptotic (%),[3],62%
same,Population Fragmented Nuclei (%),[3],5%
same,Population Healthy Nuclei (%),[3],87%
same,Population Hoechst High Intensity Objects (%),[3],2%
same,Population Membrane Permeable-Phenotype (%),[3],26%
same,Population Mitochondria Different-Phenotype (%),[3],13%
same,Population Mitotic Cells (%),[3],37%
same,Population Normal (%),[3],97%
same,Population Pyknosed Nuclei (%),[3],6%
same,Population Tubulin-Different-Phenotype (%),[3],22%
same,Total Cell Count,[3],173
same,Population Apoptotic (%),[4],16%
same,Population Fragmented Nuclei (%),[4],4%
same,Population Healthy Nuclei (%),[4],85%
same,Population Hoechst High Intensity Objects (%),[4],8%
same,Population Membrane Permeable-Phenotype (%),[4],17%
same,Population Mitochondria Different-Phenotype (%),[4],26%
same,Population Mitotic Cells (%),[4],83%
same,Population Normal (%),[4],91%
same,Population Pyknosed Nuclei (%),[4],9%
same,Population Tubulin-Different-Phenotype (%),[4],11%
same,Total Cell Count,[4],83
